{"source": "ChEMBL document CHEMBL4513216", "about": "“Probing the Open Global Health Chemical Diversity Library for Multistage-Active Starting Points for Next-Generation Antimalarials” (ACS Infect Dis, 2020)", "assay": "Toxicity liver stage against HepG2, at 10uM", "type": "cell-based", "design": "test concentration 10 uM, cell line HepG2-A16-CD81EGFP", "conditions": "human, HepG2-A16-CD81EGFP cells; read-out: INHIBITION", "summary_of_the_method": "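Uninfected HepG2-A16-CD81EGFP cells, 3 × 10^3 per well, 1536-well, plated on prespotted compound at 10 μM final, parasite-free screening media added to match infected plates; puromycin 10 μM positive, DMSO 0.5% negative; run in parallel with 48 h PbLuc assay at 37 °C, 5% CO2; viability by CellTiter-Glo luminescence, normalized to controls.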", "data": [{"smiles": "CN1C[C@@H](NC(=O)c2ccccc2)C[C@H]1c1nc(-c2cnccn2)no1", "values": [{"measurement": "cytotoxicity at 10 µM", "result": 9.68, "unit": "%"}]}, {"smiles": "COc1ccc(OC)c(S(=O)(=O)NCC2(OC)CCSC2)c1", "note": "(stereo unspecified)", "values": [{"measurement": "cytotoxicity at 10 µM", "result": -12.8, "unit": "%"}]}, {"smiles": "O=C(c1cncs1)N1CCC(c2cnccn2)CC1", "values": [{"measurement": "cytotoxicity at 10 µM", "result": -23.2, "unit": "%"}]}, {"smiles": "CC(C)C(=O)N1CCCC(c2ncncc2-c2ccncc2)C1", "note": "(stereo unspecified)", "values": [{"measurement": "cytotoxicity at 10 µM", "result": -6.62, "unit": "%"}]}, {"smiles": "CN1CCC(O)(CNCc2ccc(F)c(C(F)(F)F)c2)CC1", "values": [{"measurement": "cytotoxicity at 10 µM", "result": 3.08, "unit": "%"}]}, {"smiles": "COc1ccccc1C(N)CC(C)C", "note": "(stereo unspecified)", "values": [{"measurement": "cytotoxicity at 10 µM", "result": 6, "unit": "%"}]}, {"smiles": "CN(C)CCCNC(=O)c1ccnc(OCc2ccccc2)c1", "values": [{"measurement": "cytotoxicity at 10 µM", "result": -11.5, "unit": "%"}]}, {"smiles": "CCOCC(O)CN1CCN(C(=O)c2ccncc2)CC1", "note": "(stereo unspecified)", "values": [{"measurement": "cytotoxicity at 10 µM", "result": 10, "unit": "%"}]}, {"smiles": "Cc1ccc(C(=O)NCC2(O)CCOCC2)cc1F", "values": [{"measurement": "cytotoxicity at 10 µM", "result": 6.79, "unit": "%"}]}, {"smiles": "Cc1cc(C(=O)Nc2ccnc(OC3CCOC3)c2)c(C)o1", "note": "(stereo unspecified)", "values": [{"measurement": "cytotoxicity at 10 µM", "result": 6.66, "unit": "%"}]}, {"smiles": "CC(C)(O)CSCCNC(=O)c1cc(F)ccc1F", "values": [{"measurement": "cytotoxicity at 10 µM", "result": -4.11, "unit": "%"}]}, {"smiles": "Cc1cc(OCc2cccc(F)c2)ccc1NC(=O)C(C)NC(N)=O", "note": "(stereo unspecified)", "values": [{"measurement": "cytotoxicity at 10 µM", "result": -1.47, "unit": "%"}]}, {"smiles": "CC(C)n1cnnc1C1CCCN(S(=O)(=O)CCCC#N)C1", "note": "(stereo unspecified)", "values": [{"measurement": "cytotoxicity at 10 µM", "result": -3.46, "unit": "%"}]}, {"smiles": "CC(C)(CCS(C)(=O)=O)CNc1ccc2ccc(F)cc2n1", "values": [{"measurement": "cytotoxicity at 10 µM", "result": -6.01, "unit": "%"}]}, {"smiles": "COCC(=O)N1CCc2nc(NC(C)C)nc(NC(C)C)c2CC1", "values": [{"measurement": "cytotoxicity at 10 µM", "result": -104, "unit": "%"}]}, {"smiles": "Cc1ccc(CNC(=O)c2nc3c(n2C)CCN(c2ncccn2)C3)o1", "values": [{"measurement": "cytotoxicity at 10 µM", "result": -119, "unit": "%"}]}, {"smiles": "COCC1CN(C(=O)c2ccnnc2)Cc2c1cnn2C", "note": "(stereo unspecified)", "values": [{"measurement": "cytotoxicity at 10 µM", "result": -3.09, "unit": "%"}]}, {"smiles": "O=C(N[C@@H]1c2ccccc2C[C@@H]1O)C1CCN(Cc2ccco2)CC1", "values": [{"measurement": "cytotoxicity at 10 µM", "result": -0.647, "unit": "%"}]}, {"smiles": "CC(C)(C)c1oc(C(N)=O)cc1CN1CCCCC1CN1CCOCC1", "note": "(stereo unspecified)", "values": [{"measurement": "cytotoxicity at 10 µM", "result": -11.2, "unit": "%"}]}, {"smiles": "Cc1nccn1CCC1CCN(c2ncccn2)CC1", "values": [{"measurement": "cytotoxicity at 10 µM", "result": -3, "unit": "%"}]}, {"smiles": "Cc1csc2ncnc(N3CCCC(Cn4cc(C(C)(C)O)nn4)C3)c12", "note": "(stereo unspecified)", "values": [{"measurement": "cytotoxicity at 10 µM", "result": 2.74, "unit": "%"}]}, {"smiles": "Cc1cc(C)c(C(=O)N2CCC3(CCCN(CC(C)(C)C)C3)C2)[nH]1", "note": "(stereo unspecified)", "values": [{"measurement": "cytotoxicity at 10 µM", "result": -3.73, "unit": "%"}]}, {"smiles": "COCCN1CCC(CN(C)c2nc3c(s2)c(C)nn3C)C1", "note": "(stereo unspecified)", "values": [{"measurement": "cytotoxicity at 10 µM", "result": -4.36, "unit": "%"}]}, {"smiles": "CC(C)CN1CCc2[nH]cnc2C12CCN(C(=O)c1cc[nH]n1)CC2", "values": [{"measurement": "cytotoxicity at 10 µM", "result": 0.363, "unit": "%"}]}, {"smiles": "COCc1cc(N2CCN(Cc3ccncc3)CC2)n2nccc2n1", "values": [{"measurement": "cytotoxicity at 10 µM", "result": -6.32, "unit": "%"}]}, {"smiles": "O=C(O)C1(Oc2ccccc2)CCN(c2ccncc2)CC1", "values": [{"measurement": "cytotoxicity at 10 µM", "result": -3.99, "unit": "%"}]}, {"smiles": "c1ccc(-c2cccc(-c3ccn(CCN4CCCCC4)n3)c2)nc1", "values": [{"measurement": "cytotoxicity at 10 µM", "result": -4.73, "unit": "%"}]}, {"smiles": "Cc1c(F)cccc1CN1CCn2nc(CNC(=O)N(C)C)cc2C1", "values": [{"measurement": "cytotoxicity at 10 µM", "result": -19.4, "unit": "%"}]}, {"smiles": "CC(C)C(=O)N1CCN(Cc2cc(-c3ccncc3)nn2C)CC1", "values": [{"measurement": "cytotoxicity at 10 µM", "result": 0.59, "unit": "%"}]}, {"smiles": "CC(C)Cc1cc(NC(=O)c2ccncc2)n(C)n1", "values": [{"measurement": "cytotoxicity at 10 µM", "result": -0.502, "unit": "%"}]}, {"smiles": "CC(C)c1nccn1C1CCCN(C(=O)c2cc(C3CC3)on2)C1", "note": "(stereo unspecified)", "values": [{"measurement": "cytotoxicity at 10 µM", "result": -7.37, "unit": "%"}]}, {"smiles": "CC(C)c1n[nH]c(C2CN(C(=O)c3cnccn3)CCO2)n1", "note": "(stereo unspecified)", "values": [{"measurement": "cytotoxicity at 10 µM", "result": 2.16, "unit": "%"}]}, {"smiles": "CCc1nc(C(=O)N2CCCC2)nn1-c1c(Cl)cccc1Cl", "values": [{"measurement": "cytotoxicity at 10 µM", "result": -2.04, "unit": "%"}]}, {"smiles": "CCOc1cc(C(=O)N2CCCC(c3nc(C)c(C)s3)C2)ccn1", "note": "(stereo unspecified)", "values": [{"measurement": "cytotoxicity at 10 µM", "result": -3.92, "unit": "%"}]}, {"smiles": "O=C(CN1CCCC1Cn1cccn1)NCCOc1cccc(F)c1", "note": "(stereo unspecified)", "values": [{"measurement": "cytotoxicity at 10 µM", "result": -3.54, "unit": "%"}]}, {"smiles": "CC(C)C(=O)NCCNC(=O)CCOc1cccc(F)c1", "values": [{"measurement": "cytotoxicity at 10 µM", "result": -2.98, "unit": "%"}]}, {"smiles": "COC(=O)C(c1cc(F)ccc1F)N(C)C(=O)c1cnccn1", "note": "(stereo unspecified)", "values": [{"measurement": "cytotoxicity at 10 µM", "result": 6.43, "unit": "%"}]}, {"smiles": "CCCc1n[nH]c(C2CN(C(=O)Cn3ccccc3=O)CCO2)n1", "note": "(stereo unspecified)", "values": [{"measurement": "cytotoxicity at 10 µM", "result": -1.33, "unit": "%"}]}, {"smiles": "Cc1noc([C@@H](C)NCc2cccc(Cl)c2)c1C(=O)O", "values": [{"measurement": "cytotoxicity at 10 µM", "result": -0.802, "unit": "%"}]}, {"smiles": "COc1ccc(C(C)(C)C)cc1CN1CCn2c(CO)nnc2C1", "values": [{"measurement": "cytotoxicity at 10 µM", "result": 10.4, "unit": "%"}]}, {"smiles": "Cc1cccc(CN2CCOC3(COCCN(CCN(C)C)C3)C2)n1", "note": "(stereo unspecified)", "values": [{"measurement": "cytotoxicity at 10 µM", "result": -113, "unit": "%"}]}, {"smiles": "Cn1cc(CN2CC(C(=O)Nc3ccccc3)C3(CCOCC3)C2)cn1", "note": "(stereo unspecified)", "values": [{"measurement": "cytotoxicity at 10 µM", "result": -1.96, "unit": "%"}]}, {"smiles": "CN(Cc1ccccn1)C(=O)c1nn(C)c2c1CCN(CC1CC1)C2", "values": [{"measurement": "cytotoxicity at 10 µM", "result": -1.68, "unit": "%"}]}, {"smiles": "Cn1nc(C(=O)N2CCOCC2)c2c1CN(CC1CC1)C2", "values": [{"measurement": "cytotoxicity at 10 µM", "result": -90.1, "unit": "%"}]}, {"smiles": "O=C1COC2(CCN(Cc3cccnc3)CC2)CN1c1ccccc1", "values": [{"measurement": "cytotoxicity at 10 µM", "result": -113, "unit": "%"}]}, {"smiles": "CCSc1ncc(CN2C[C@@H]3CC[C@H]2CN(C2CCOCC2)C3)cn1", "values": [{"measurement": "cytotoxicity at 10 µM", "result": -6.38, "unit": "%"}]}]}
